Key:
NCI-H460 = test: Growth inhibition of human NCI-H460 cells after 48 hrs by sulforhodamine B assay; format: functional; conditions: NCI-H460, 48 h
Procedure, shortened: (§1)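 Panel of 60 human cancer cell lines; for each compound, dose–response curves per cell line measured at a minimum of five concentrations at 10-fold dilutions. Cells exposed continuously to drug for 48 h, and growth was read out by sulforhodamine B staining.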

BT-549 = test: Growth inhibition of human BT549 cells after 48 hrs by sulforhodamine B assay; format: functional; conditions: BT-549, 48 h
Procedure, shortened: (§2)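 Dose–response in each cell line over at least five concentrations at 10-fold dilutions, with 48 h continuous exposure and sulforhodamine B read-out.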

SF-539 = test: Growth inhibition of human SF539 cells after 48 hrs by sulforhodamine B assay; format: functional; conditions: SF-539, 48 h; procedure, shortened: as §1
SNB-75 = test: Growth inhibition of human SNB75 cells after 48 hrs by sulforhodamine B assay; format: functional; conditions: SNB-75, 48 h; procedure, shortened: as §1
MCF7 = test: Growth inhibition of human MCF7 cells after 48 hrs by sulforhodamine B assay; format: functional; conditions: MCF7, 48 h; procedure, shortened: as §1
COLO 205 = test: Growth inhibition of human COLO205 cells after 48 hrs by sulforhodamine B assay; format: functional; conditions: COLO 205, 48 h; procedure, shortened: as §2
HCT-116 = test: Growth inhibition of human HCT116 cells after 48 hrs by sulforhodamine B assay; format: functional; conditions: HCT-116, 48 h; procedure, shortened: as §1
HOP-92 = test: Growth inhibition of human HOP92 cells after 48 hrs by sulforhodamine B assay; format: functional; conditions: HOP-92, 48 h; procedure, shortened: as §1
U-251 = test: Growth inhibition of human U251 cells after 48 hrs by sulforhodamine B assay; format: functional; conditions: U-251, 48 h; procedure, shortened: as §1
A-375 [1] = test: Cell cycle arrest in human A375 cells assessed as accumulation at G1 phase at 2 uM after 24 hrs using propidium iodide staining by flow cytometry; format: functional
Procedure, shortened: (§3)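 A375 cells (5×10^5) grown 24 h, then exposed to compound 24 h (DMSO control). Trypsin–EDTA harvest, fixed in ice-cold 70% ethanol at 4 °C 30 min, RNase A 37 °C 30 min, propidium iodide staining. DNA content measured by flow cytometry on 20,000 events, gated as sub-G1/G0, G1, S and G2/M.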

HCC 2998 = test: Growth inhibition of human HCC2998 cells after 48 hrs by sulforhodamine B assay; format: functional; conditions: HCC 2998, 48 h; procedure, shortened: as §1
786-0 = test: Growth inhibition of human 786-0 cells after 48 hrs by sulforhodamine B assay; format: functional; conditions: 786-0, 48 h; procedure, shortened: as §2
Calf thymus DNA = test: Binding affinity to calf thymus duplex-form DNA assessed as melting temperature at 1:5 compound/DNA ratio after 18 hrs; format: nucleic-acid assay; conditions: Bos taurus
A498 = test: Growth inhibition of human A498 cells after 48 hrs by sulforhodamine B assay; format: functional; conditions: A498, 48 h; procedure, shortened: as §2
A-375 [2] = test: Cell cycle arrest in human A375 cells assessed as accumulation at G0/G1 phase at 2 uM after 24 hrs using propidium iodide staining by flow cytometry; format: functional; procedure, shortened: as §3
SF-295 = test: Growth inhibition of human SF295 cells after 48 hrs by sulforhodamine B assay; format: functional; conditions: SF-295, 48 h; procedure, shortened: as §1
HOP-62 = test: Growth inhibition of human HOP62 cells after 48 hrs by sulforhodamine B assay; format: functional; conditions: HOP-62, 48 h; procedure, shortened: as §1
ACHN = test: Growth inhibition of human ACHN cells after 48 hrs by sulforhodamine B assay; format: functional; procedure, shortened: as §2
NCI-H322M = test: Growth inhibition of human NCI-H322M cells after 48 hrs by sulforhodamine B assay; format: functional; procedure, shortened: as §1
RXF 393 = test: Growth inhibition of human RXF393 cells after 48 hrs by sulforhodamine B assay; format: functional; conditions: RXF 393, 48 h; procedure, shortened: as §1
SF-268 = test: Growth inhibition of human SF268 cells after 48 hrs by sulforhodamine B assay; format: functional; conditions: SF-268, 48 h; procedure, shortened: as §1
OVCAR-5 = test: Growth inhibition of human OVCAR5 cells after 48 hrs by sulforhodamine B assay; format: functional; conditions: OVCAR-5, 48 h; procedure, shortened: as §1
NCI/ADR-RES = test: Growth inhibition of human NCI/ADR-RES cells after 48 hrs by sulforhodamine B assay; format: functional; procedure, shortened: as §1
LOX IMVI = test: Growth inhibition of human LOXIMVI cells after 48 hrs by sulforhodamine B assay; format: functional; procedure, shortened: as §1
UACC-257 = test: Growth inhibition of human UACC257 cells after 48 hrs by sulforhodamine B assay; format: functional; conditions: UACC-257, 48 h; procedure, shortened: as §1
SR = test: Growth inhibition of human SR cells after 48 hrs by sulforhodamine B assay; format: functional; procedure, shortened: as §1
Malme-3M = test: Growth inhibition of human MALME-3M cells after 48 hrs by sulforhodamine B assay; format: functional; procedure, shortened: as §1
PC-3 = test: Growth inhibition of human PC3 cells after 48 hrs by sulforhodamine B assay; format: functional; conditions: PC-3, 48 h; procedure, shortened: as §1
UACC-62 = test: Growth inhibition of human UACC62 cells after 48 hrs by sulforhodamine B assay; format: functional; conditions: UACC-62, 48 h; procedure, shortened: as §1
A-375 [3] = test: Cell cycle arrest in human A375 cells assessed as accumulation at G0 phase at 2 uM after 24 hrs using propidium iodide staining by flow cytometry; format: functional; procedure, shortened: as §3
MOLT-4 = test: Growth inhibition of human MOLT4 cells after 48 hrs by sulforhodamine B assay; format: functional; conditions: MOLT-4, 48 h; procedure, shortened: as §1
CAKI-1 = test: Growth inhibition of human Caki1 cells after 48 hrs by sulforhodamine B assay; format: functional; conditions: CAKI-1, 48 h; procedure, shortened: as §2
HL-60 = test: Growth inhibition of human HL-60(TB) cells after 48 hrs by sulforhodamine B assay; format: functional; conditions: HL-60, 48 h; procedure, shortened: as §1
A-375 [4] = test: Cell cycle arrest in human A375 cells assessed as accumulation at G2/M phase at 2 uM after 24 hrs using propidium iodide staining by flow cytometry; format: functional; procedure, shortened: as §3
TK-10 = test: Growth inhibition of human TK10 cells after 48 hrs by sulforhodamine B assay; format: functional; conditions: TK-10, 48 h; procedure, shortened: as §1
NCI-H522 = test: Growth inhibition of human NCI-H522 cells after 48 hrs by sulforhodamine B assay; format: functional; conditions: NCI-H522, 48 h; procedure, shortened: as §1
IGROV-1 = test: Growth inhibition of human IGROV1 cells after 48 hrs by sulforhodamine B assay; format: functional; conditions: IGROV-1, 48 h; procedure, shortened: as §1
A549 = test: Growth inhibition of human A549 cells after 48 hrs by sulforhodamine B assay; format: functional; conditions: A549, 48 h; procedure, shortened: as §2
HT-29 = test: Growth inhibition of human HT-29 cells after 48 hrs by sulforhodamine B assay; format: functional; conditions: HT-29, 48 h; procedure, shortened: as §1
OVCAR-8 = test: Growth inhibition of human OVCAR8 cells after 48 hrs by sulforhodamine B assay; format: functional; conditions: OVCAR-8, 48 h; procedure, shortened: as §1
Hs-578T = test: Growth inhibition of human Hs 578T cells after 48 hrs by sulforhodamine B assay; format: functional; procedure, shortened: as §1
HCT-15 = test: Growth inhibition of human HCT15 cells after 48 hrs by sulforhodamine B assay; format: functional; conditions: HCT-15, 48 h; procedure, shortened: as §1
KM12 = test: Growth inhibition of human KM12 cells after 48 hrs by sulforhodamine B assay; format: functional; conditions: KM12, 48 h; procedure, shortened: as §1
A-375 [5] = test: Cell cycle arrest in human A375 cells assessed as accumulation at S phase at 2 uM after 24 hrs using propidium iodide staining by flow cytometry; format: functional; procedure, shortened: as §3
MDA-MB-435 = test: Growth inhibition of human MDA-MB-435 cells after 48 hrs by sulforhodamine B assay; format: functional; conditions: MDA-MB-435, 48 h; procedure, shortened: as §1

## COc1cc(-c2nc3ccccc3s2)ccc1OCCCCOc1cc2c(cc1OC)C(=O)N1CCC[C@H]1C=N2
NCI-H460
  GI50: 646 nM
BT-549
  GI50: 282 nM
SF-539
  GI50: 537 nM
SNB-75
  GI50: 1230 nM
MCF7
  GI50: 407 nM
COLO 205
  GI50: 692 nM
HCT-116
  GI50: 525 nM
HOP-92
  GI50: 263 nM
U-251
  GI50: 417 nM
A-375 [1]
  Activity: 69.69%
HCC 2998
  GI50: 646 nM
786-0
  GI50: 891 nM
Calf thymus DNA
  ΔTm: 0.5 °C
A498
  GI50: 1620 nM
A-375 [2]
  Activity: 90.55%
SF-295
  GI50: 1910 nM
HOP-62
  GI50: 1410 nM
ACHN
  GI50: 776 nM
NCI-H322M
  GI50: 2570 nM
RXF 393
  GI50: 240 nM
SF-268
  GI50: 1230 nM
OVCAR-5
  GI50: 501 nM
NCI/ADR-RES
  GI50: 1910 nM
LOX IMVI
  GI50: 724 nM
UACC-257
  GI50: 2190 nM
SR
  GI50: 295 nM
Malme-3M
  GI50: 1550 nM
PC-3
  GI50: 407 nM
UACC-62
  GI50: 1120 nM
A-375 [3]
  Activity: 20.86%
MOLT-4
  GI50: 676 nM
CAKI-1
  GI50: 575 nM
HL-60
  GI50: 513 nM
A-375 [4]
  Activity: 4.45%
TK-10
  GI50: 1510 nM
NCI-H522
  GI50: 550 nM
IGROV-1
  GI50: 3090 nM
A549
  GI50: 2690 nM
HT-29
  GI50: 537 nM
OVCAR-8
  GI50: 1780 nM
Hs-578T
  GI50: 1020 nM
HCT-15
  GI50: 1320 nM
KM12
  GI50: 1020 nM
A-375 [5]
  Activity: 5%
MDA-MB-435
  GI50: 1350 nM
